Experimental data collected from several papers.
Compare with care: the assays were run in different laboratories.
Target: MAP/microtubule affinity-regulating kinase 3 (MARK3, Homo sapiens, UniProt P27448)

Structure (SMILES)	assay	conditions	quantity	result
Cc1cc(O)c(-c2ccc([C@@H](C)CN(C)C)cc2)c2c1[nH]c(=O)c1sccc12	enzyme activity, inhibitor	0.1 µM	inhibition	-0.763%
COc1ccc2oc(-c3ccc4nc(N)oc4c3)c/c(=N\c3ccccc3NC(=O)CCN)c2c1	binding	1 µM	remaining binding	104%
CO[C@@H]1[C@H](N(C)C(=O)c2ccccc2)C[C@H]2O[C@]1(C)n1c3ccccc3c3c4c(c5c6ccccc6n2c5c31)C(=O)NC4	enzyme activity, inhibitor	1 µM	inhibition	95%
CN1CCN(C(=O)c2ccc(NC(=O)Nc3ccc(N(C)c4ccnc(Nc5ccc(CS(C)(=O)=O)cc5)n4)cc3)cc2)CC1	binding	1 µM	remaining binding	43%
CCCCC(=O)Nc1ccc(-c2ccc3ncn(CCC)c(=O)c3c2)cn1	binding, competition with immobilised ligand	0.5 µM	remaining binding	91%
Cc1ccc(NC(=O)c2ccnc(C(F)(F)F)c2)cc1-c1cc(OCCO)nc(N2CCOCC2)c1	binding	1 µM	remaining binding	97%
CC#CC(=O)N1CCC[C@H]1c1nc(-c2ccc(C(=O)Nc3ccccn3)cc2)c2c(N)nccn12	enzyme activity, inhibitor	1 µM	inhibition	0%
C#Cc1cnc(Nc2ccnc(CO)c2)nc1Nc1ccccc1S(C)(=O)=NC#N (centres unmarked)	cell-free assay	1 µM	remaining signal	42%
C1=C/COCc2cc(ccc2OCCN2CCCC2)Nc2nccc(n2)-c2cccc(c2)COC/1	binding	0.1 µM	remaining binding	100%
CC(C)S(=O)(=O)c1ccc2nccc(Nc3ccc4sc(C5CCCC5)nc4c3)c2c1	enzyme activity, inhibitor	1 µM	activity vs control	120%
N#Cc1ccc(NC(=O)Nc2ccccc2)cc1	cell-free assay, competition with immobilised ligand	25 µM	remaining binding	78%
